ChEMBL document CHEMBL1157946, “Sesquiterpene lactones as allelochemicals” (J Nat Prod, 2006)
Calls of active or inactive are those of the source. No cut-off for these calls is given here.

What was measured:
Triticum aestivum [1] = experiment: Growth inhibition of Triticum aestivum L. cv. Duro at 1 mM after 24 hrs by coleoptile assay; assay type: functional, organism-based
In short: (§1)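 Etiolated wheat coleoptile sections (apical 2 mm discarded, next 4 mm used; cut under green safelight), tested at 10^-3 to 10^-6 M from DMSO stock (max 0.1% DMSO final) in phosphate–citrate buffer pH 5.6 with 2% sucrose. Five sections per tube, three tubes per dilution, duplicated. Tubes rotated at 0.25 rpm, 24 h, 22 °C, dark. Lengths from digitized images. Reported as % difference from parallel control; Welch's test.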

Lactuca sativa [2] = experiment: Phytotoxicity against Lactuca sativa L. assessed as inhibition of root growth at 0.5 mM to 50 uM relative to control; assay type: functional, organism-based
In short: (§2)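 Seeds on filter paper in Petri dishes with 10^-2 M MES buffer, pH 6.0. Test concentrations 5×10^-4, 10^-4, 5×10^-5 and 10^-5 M, made by diluting DMSO solutions at 5 μL/mL buffer. Dishes sealed and kept at 25 °C in the dark: lettuce and tomato 5 days, onion 7 days. Plants frozen at -10 °C for 24 h before measurement. Root and shoot length recorded automatically and compared with buffer/DMSO control.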

Lactuca sativa [3] = experiment: Phytotoxicity against Lactuca sativa L. assessed as inhibition of shoot growth at 0.5 mM to 50 uM relative to control; assay type: functional, organism-based; in short: as §2
Solanum lycopersicum [4] = experiment: Phytotoxicity against Lycopersicon esculentum Will assessed as inhibition of root growth at 0.5 mM to 50 uM relative to control; assay type: functional; in short: as §2
Solanum lycopersicum [5] = experiment: Phytotoxicity against Lycopersicon esculentum Will assessed as inhibition of shoot development at 0.5 mM relative to control; assay type: functional; in short: as §2
Allium cepa [6] = experiment: Phytotoxicity against Allium cepa assessed as inhibition of root growth at 0.5 mM relative to control; assay type: functional; in short: as §2
Allium cepa [7] = experiment: Phytotoxicity against Allium cepa assessed as inhibition of shoot growth at 0.5 mM relative to control; assay type: functional; in short: as §2
Triticum aestivum [8] = experiment: Growth inhibition of Triticum aestivum L. cv. Duro after 24 hrs by coleoptile assay; assay type: functional, organism-based; in short: as §1
Triticum aestivum [9] = experiment: Growth stimulation of Triticum aestivum L. cv. Duro at <1 mM after 24 hrs by coleoptile assay; assay type: functional, organism-based; in short: as §1
Triticum aestivum [10] = experiment: Growth inhibition of Triticum aestivum L. cv. Duro at 1 uM after 24 hrs by coleoptile assay; assay type: functional; in short: as §1

For C=C1C(=O)O[C@H]2[C@H]1[C@H](OC(=O)/C(C)=C\C)C[C@]1(C)C=CC(=O)C(=C)[C@H]2O1 [HELIVYPOLIDE F], the Activity (Triticum aestivum [1]) was “Active”, the Activity (Lactuca sativa [2]) was “Active” and the Activity (Lactuca sativa [3]) was “Active”. For the same compound, the “inhibition (INH)” value (Solanum lycopersicum [4]) was 32%, the inhibition at 500 µM (Solanum lycopersicum [5]) was 20% and the inhibition at 500 µM (Allium cepa [6]) was 54%. For the same compound, the inhibition at 500 µM (Allium cepa [7]) was 20%.

For C=C1C(=O)O[C@H]2/C=C(/CO)C(=O)/C=C/[C@@](C)(O)C[C@@H](OC(=O)/C(C)=C\C)[C@@H]12, the Activity (Lactuca sativa [2]) was “Active”, the Activity (Lactuca sativa [3]) was “Active” and the inhibition at 500 µM (Solanum lycopersicum [5]) was 20%. It also gave an inhibition at 500 µM (Allium cepa [6]) of 54%.

In the case of C=C1C(=O)O[C@@H]2[C@H]3C(C)=CC[C@H]3[C@](C)(O)C[C@@H](OC(=O)/C(C)=C\C)[C@@H]12, the IC50 (Triticum aestivum [1]) is reported as 150 µM and the inhibition at 1000 µM (Triticum aestivum [1]) is reported as 98%.

In the case of C=C1C(=O)O[C@@H]2/C=C(/CO)[C@@]3(O)CC[C@@](C)(C[C@@H](OC(=O)/C(C)=C\C)[C@@H]12)O3 [NIVEUSIN B], the inhibition at 1000 µM (Triticum aestivum [1]) is reported as 92% and the inhibition at 500 µM (Solanum lycopersicum [5]) is reported as 20%.

With C=C1C(=O)O[C@@H]2[C@H]3C(C)=C[C@H](O)[C@H]3[C@](C)(O)C[C@@H](OC(=O)/C(C)=C\C)[C@@H]12 [ANNUOLIDE H] the “inhibition (INH)” value (Triticum aestivum [8]) was 82%.

For C=C1C(=O)O[C@H]2[C@H]1[C@H](OC(=O)/C(C)=C\C)C[C@@]1(C)[C@H](O)C[C@H](O)C(=C)[C@@H]21, the Activity (Triticum aestivum [9]) was “Active”.

For C=C1C(=O)O[C@@H]2[C@H]3C(CO)=CC[C@H]3C(=C)CC[C@@H]12 [ANNUOLIDE A], the inhibition at 1000 µM (Triticum aestivum [1]) was 90%, the IC50 (Triticum aestivum [8]; Triticum aestivum, 24 h) was 370 µM and the inhibition at 1 µM (Triticum aestivum [10]) was 35%.
